Measured values: ChEMBL document CHEMBL1144979, “Combinatorial modification of natural products: synthesis and in vitro analysis of derivatives of thiazole peptide antibiotic GE2270 A: A-ring modifications” (Bioorg Med Chem Lett, 2003)
Converted amounts (≈) assume the structure as drawn.

Assays:
Enterococcus faecalis [1] = experiment: In vitro antibacterial activity against Vancomycin-resistant Enterococcus faecalis ATCC 51299; type: functional
Haemophilus influenzae [2] = experiment: In vitro antibacterial activity against Haemophilus influenzae (acr, LS-2); type: functional
How it was run: (§1)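 MICs by NCCLS broth dilution guidelines, modified by adding 0.02% bovine serum albumin to the growth medium; purified, resynthesized compounds tested against the expanded bacterial panel.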

Escherichia coli = experiment: In vitro antibacterial activity against Escherichia coli (A G100B); type: functional; how it was run: as §1
Enterococcus faecium = experiment: In vitro antibacterial activity against Vancomycin-susceptible Enterococcus faecium BM4147.1; type: functional; how it was run: as §1
[3] = test system: Staphylococcus epidermidis; experiment: In vitro antibacterial activity against Staphylococcus epidermidis (ATCC 12228); type: functional; how it was run: as §1
Streptococcus pyogenes = experiment: In vitro antibacterial activity against Streptococcus pyogenes (ATTC19615); type: functional; how it was run: as §1
Staphylococcus aureus [4] = experiment: In vitro antibacterial activity against methicillin sensitive Staphylococcus aureus ATCC 25923; type: functional; how it was run: as §1
Streptococcus pneumoniae = experiment: In vitro antibacterial activity against Streptococcus pneumoniae (ATTC49619); type: functional; how it was run: as §1
Haemophilus influenzae [5] = experiment: In vitro antibacterial activity against Haemophilus influenzae (ATTC31517); type: functional; how it was run: as §1
Staphylococcus aureus [6] = experiment: In vitro antibacterial activity against methicillin resistant Staphylococcus aureus (MRSA) ATCC 33591; type: functional
Enterococcus faecalis [7] = experiment: In vitro antibacterial activity against Vancomycin-resistant Enterococcus faecalis (ATTC51299)
[8] = Inhibitory activity against elongation factor Tu (EF-Tu); type: functional, Bacteria

| SMILES | MIC (Enterococcus faecalis [1]) | MIC (Haemophilus influenzae [2]) | MIC (Escherichia coli) | MIC (Enterococcus faecium) | MIC [3] | MIC (Streptococcus pyogenes) | MIC (Staphylococcus aureus [4]) | MIC (Streptococcus pneumoniae) | MIC (Haemophilus influenzae [5]) | MIC (Staphylococcus aureus [6]) | MIC (Enterococcus faecalis [7]) | IC50 [8] |
| --- | --- | --- | --- | --- | --- | --- | --- | --- | --- | --- | --- | --- |
| CNC(=O)C[C@@H]1NC(=O)c2csc(n2)-c2ccc(-c3nc(COC(=O)NCCCCC(=O)O)cs3)nc2-c2csc(n2)-c2csc(n2)C(C(O)c2ccccc2)NC(=O)CNC(=O)c2nc(sc2COC)[C@H](C(C)C)NC(=O)c2nc1sc2C (stereo not given in full) | 0.5 µg/mL (≈ 0.399 µM) | 2 µg/mL (≈ 1.59 µM) | > 16 µg/mL | 0.125 µg/mL (≈ 0.0996 µM) | 0.5 µg/mL (≈ 0.399 µM) | 4 µg/mL (≈ 3.19 µM) | 0.5 µg/mL (≈ 0.399 µM) | 2 µg/mL (≈ 1.59 µM) | 8 µg/mL (≈ 6.38 µM) | 0.25 µg/mL (≈ 0.199 µM) |  |  |
| CNC(=O)C[C@@H]1NC(=O)c2csc(n2)-c2ccc(-c3nc(C(=O)NCCCCCC(=O)O)cs3)nc2-c2csc(n2)-c2csc(n2)C(C(O)c2ccccc2)NC(=O)CNC(=O)c2nc(sc2COC)[C@H](C(C)C)NC(=O)c2nc1sc2C (stereo not given in full) | 0.03 µg/mL (≈ 0.0242 µM) |  |  | 0.03 µg/mL (≈ 0.0242 µM) |  |  | 0.06 µg/mL (≈ 0.0484 µM) |  |  | 0.015 µg/mL (≈ 0.0121 µM) |  |  |
| CNC(=O)C[C@@H]1NC(=O)c2csc(n2)-c2ccc(-c3nc(C(=O)NCCCN)cs3)nc2-c2csc(n2)-c2csc(n2)C(C(O)c2ccccc2)NC(=O)CNC(=O)c2nc(sc2COC)[C@H](C(C)C)NC(=O)c2nc1sc2C (stereo not given in full) | 2 µg/mL (≈ 1.69 µM) |  |  | 2 µg/mL (≈ 1.69 µM) |  |  | 1 µg/mL (≈ 0.846 µM) |  |  | 1 µg/mL (≈ 0.846 µM) |  |  |
| CNC(=O)C[C@@H]1NC(=O)c2csc(n2)-c2ccc(-c3nc(COC(=O)N[C@H](C)C(=O)O)cs3)nc2-c2csc(n2)-c2csc(n2)C(C(O)c2ccccc2)NC(=O)CNC(=O)c2nc(sc2COC)[C@H](C(C)C)NC(=O)c2nc1sc2C (stereo not given in full) | 1 µg/mL (≈ 0.815 µM) | 1 µg/mL (≈ 0.815 µM) | > 16 µg/mL | 0.25 µg/mL (≈ 0.204 µM) | 2 µg/mL (≈ 1.63 µM) | 2 µg/mL (≈ 1.63 µM) | 0.5 µg/mL (≈ 0.408 µM) | 2 µg/mL (≈ 1.63 µM) | 16 µg/mL (≈ 13 µM) | 0.5 µg/mL (≈ 0.408 µM) |  |  |
| CNC(=O)C[C@@H]1NC(=O)c2csc(n2)-c2ccc(-c3nc(COC(=O)NCC(O)CC(=O)O)cs3)nc2-c2csc(n2)-c2csc(n2)C(C(O)c2ccccc2)NC(=O)CNC(=O)c2nc(sc2COC)[C@H](C(C)C)NC(=O)c2nc1sc2C (stereo not given in full) | 1 µg/mL (≈ 0.796 µM) | 2 µg/mL (≈ 1.59 µM) | > 16 µg/mL | 0.5 µg/mL (≈ 0.398 µM) | 2 µg/mL (≈ 1.59 µM) | 8 µg/mL (≈ 6.37 µM) | 1 µg/mL (≈ 0.796 µM) | 4 µg/mL (≈ 3.18 µM) | > 16 µg/mL | 0.5 µg/mL (≈ 0.398 µM) |  |  |
| CNC(=O)C[C@@H]1NC(=O)c2csc(n2)-c2ccc(-c3nc(C4=N[C@H](C(=O)N5CCC[C@H]5C(N)=O)CO4)cs3)nc2-c2csc(n2)-c2csc(n2)C(C(O)c2ccccc2)NC(=O)CNC(=O)c2nc(sc2COC)[C@H](C(C)C)NC(=O)c2nc1sc2C (stereo not given in full) |  | > 16 µg/mL | > 16 µg/mL | 0.015 µg/mL (≈ 0.0116 µM) | 0.03 µg/mL (≈ 0.0232 µM) | 0.125 µg/mL (≈ 0.0969 µM) | 0.03 µg/mL (≈ 0.0232 µM) | 0.06 µg/mL (≈ 0.0465 µM) | > 16 µg/mL | 0.03 µg/mL (≈ 0.0232 µM) | 0.015 µg/mL (≈ 0.0116 µM) | 5 nM |
| CN[C@H](CC(C)C)C(=O)N[C@H]1C(=O)N[C@@H](CC(N)=O)C(=O)N[C@H]2C(=O)N[C@H]3C(=O)N[C@H](C(=O)N[C@H](C(=O)O)c4cc(O)cc(O)c4-c4cc3ccc4O)[C@H](O)c3ccc(c(Cl)c3)Oc3cc2cc(c3O[C@@H]2O[C@H](CO)[C@@H](O)[C@H](O)[C@H]2O[C@H]2C[C@](C)(N)[C@H](O)[C@H](C)O2)Oc2ccc(cc2Cl)[C@H]1O [VANCOMYCIN] | > 16 µg/mL | > 16 µg/mL | > 16 µg/mL |  |  | 0.25 µg/mL (≈ 0.173 µM) |  | 0.125 µg/mL (≈ 0.0863 µM) | > 16 µg/mL |  |  |  |
